A short description of experiment [1]: Cytotoxicity against human COLON cells after 48 hrs by SRB assay. In kind it is functional. Put shortly:
(§1)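 NCI-60 screen: single-dose pass at 10^-5 M, then a five-concentration assay from 10^-9 to 10^-4 M (highest 100 μM). Exposure was 48 h under standard NCI protocols. GI50, TGI and LC50 were derived per cell line and averaged by subpanel. Repeated tests are the mean of two experiments.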
Background: Sulforhodamine B stains cellular protein and so reports cell mass.

The test system of experiment [2] is Ovarian carcinoma cell. The experiment can be described thus: Cytotoxicity against human ovarian cancer cells after 48 hrs by SRB assay. Format: functional. An outline of the steps: as §1
Experiment [3] deals with K562. The experiment can be described thus: Cell cycle arrest in human K562 cells assessed as mitotic index at IC50 by Giemsa staining-based assay (reference value: 3%). Format: functional.
Experiment [4] relates to Melanoma cell line. The experiment can be described thus: Cytotoxicity against human melanoma cells after 48 hrs by SRB assay. In kind it is functional. An outline of the steps: as §1
Experiment [5] has as its system K562. The experiment can be described thus: Cell cycle arrest in human K562 cells assessed as mitotic index at 5 times IC50 by Giemsa staining-based assay (reference value: 3%). Format: functional.
Experiment [6] has as its system K562. The experiment can be described thus: Cytotoxicity against human K562 cells after 16 hrs by SRB assay. The note with it: K562, 16 h.
Experiment [7] concerns Breast carcinoma cell. The experiment can be described thus: Cytotoxicity against human breast cancer cells after 48 hrs by SRB assay. Format: functional. An outline of the steps: as §1
Experiment [8] concerns Leukemia cell. The experiment can be described thus: Cytotoxicity against human leukemia cells after 48 hrs by SRB assay. Format: functional. An outline of the steps:
as §1

In experiment [9] the test system is Renal cancer cell line. The experiment can be described thus: Cytotoxicity against human renal cancer cells after 48 hrs by SRB assay. Format: functional. Put shortly:
as §1

For experiment [10], the system named is NSCLC. The experiment can be described thus: Cytotoxicity against human NSCLC cells after 48 hrs by SRB assay. In kind it is functional. Put shortly: as §1
Experiment [11] has as its system K562. The experiment can be described thus: Cytotoxicity against human K562 cells after 48 hrs by SRB assay. Format: functional, cell-based.
The subject of experiment [12] is CNS carcinoma cell. The experiment can be described thus: Cytotoxicity against human CNS cancer cells after 48 hrs by SRB assay. Format: functional. An outline of the steps: as §1
For experiment [13], the system named is Prostatic carcinoma cell. The experiment can be described thus: Cytotoxicity against human prostate cancer cells after 48 hrs by SRB assay. Format: functional. Put shortly:
as §1

The target in experiment [14] is T1, Tubulin (Bos taurus) (UniProt Q6B856+Q862L2+Q862F3). The experiment can be described thus: Inhibition of [3H]colchicine binding to bovine brain tubulin at 50 uM after 20 mins relative to control. Put shortly: (§2)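 Reaction mixtures held 1 μM tubulin, 5 μM [³H]colchicine and test compound at 5 or 50 μM. Read-out was percent inhibition of colchicine binding.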

Experiment [15] relates to K562. The experiment can be described thus: Cell cycle arrest in human K562 cells assessed as mitotic index at 10 times IC50 by Giemsa staining-based assay (reference value: 3%). In kind it is functional.
For experiment [16], the target named is Tubulin (Bos taurus, UniProt Q6B856+Q862L2+Q862F3). The experiment can be described thus: Inhibition of bovine brain tubulin polymerization after 20 mins by spectrophotometric analysis. An outline of the steps:
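Bovine brain tubulin (10 μM) in glutamate buffer preincubated with varying compound levels at 30 °C, then chilled to 0 °C. GTP added to 0.4 mM final, then warmed to 30 °C. Assembly followed by turbidity at 350 nm. IC50 is the concentration halving the extent of assembly after 20 min.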

The target of experiment [17] is T1, Tubulin (Bos taurus). The experiment can be described thus: Inhibition of [3H]colchicine binding to bovine brain tubulin at 5 uM after 20 mins relative to control. An outline of the steps: as §2
Experiment [18] concerns E0771. The experiment can be described thus: Antitumor activity mouse E0771 cells implanted in C57BL/6 mouse assessed tumor growth inhibition at 30 mg/kg, ip dosed every other day for 20 days relative to control. In kind it is functional. The note with it: 480 h, read-out: TGI. An outline of the steps: (§3)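 Syngeneic allograft: C57BL/6 mice, six weeks old, given 2.5×10^5 BL6-B16 or E0771 cells subcutaneously in the dorsolateral flank in PBS. Dosing began at about 100 mm³. Test compound or reference was given intraperitoneally every other day in 50 μL DMSO, with DMSO vehicle controls. Tumor volume was compared with the vehicle group, 5 animals per group, mean ± SEM, by 2-way ANOVA with Bonferroni correction.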

For experiment [19], the system named is B16-BL6. The experiment can be described thus: Antitumor activity mouse B16-BL6 cells implanted in C57BL/6 mouse assessed tumor growth inhibition at 30 mg/kg, ip dosed every other day for 18 days relative to control. In kind it is functional. The note with it: 432 h, read-out: TGI. Put shortly: as §3
Where [20] appears, read: read-out: LC50 (the source's name).

Consider two compounds from ChEMBL document CHEMBL4316599, “Synthesis, in vitro and in vivo biological evaluation of substituted 3-(5-imidazo[2,1-b]thiazolylmethylene)-2-indolinones as new potent anticancer agents” (Eur J Med Chem, 2019).

What is called GI50 is the concentration giving 50% growth inhibition. The TGI is the concentration at which net growth stops. A lower TGI goes with greater sensitivity of the cells. The term IC50 denotes the concentration needed to halve the response being measured. A higher IC50 goes with weaker potency. In general, LC50 refers to the concentration lethal to half of the exposed cells or organisms. Usually inhibition stands for the percentage by which the read-out fell short of the control. Lower therefore signals little suppression.

With `COc1nc2sc(C)cn2c1/C=C1/C(=O)Nc2ccccc21`, the GI50 in [1] stood at 0.8 µM; in experiment [2] it was 6.29 µM; in experiment [4] it was 16.2 µM; in experiment [7], 2.52 µM; in experiment [8], 0.5 µM; in experiment [9], 3.53 µM. Also, the GI50 was 5.68 µM in [10], 1.97 µM in experiment [12] and 2.09 µM in [13]. In addition, the TGI in experiment [1] came to 56.8 µM; in [2], 55.6 µM; in experiment [4] it was 74.8 µM; in experiment [7], 67.3 µM; in experiment [8] it was 7.25 µM; in [9], 67.6 µM. Besides, the figures for the TGI in experiment [10], in experiment [12] and in [13] were 65.2 µM, 40.1 µM and 45 µM, respectively. In addition, the CC50 in experiment [1] (setting [20]) was determined as 93.3 µM; in [4] (setting [20]), 94.9 µM; in [12] (setting [20]) it was 87.9 µM. Moreover, in [2], the LC50 (50% lethal concentration) stood at 96.3 µM. Besides, the Activity in [3] is 42%; in [5], 61%; in experiment [11], “Dose-dependent effect”; in [15], 80%. For the same compound, the IC50 in experiment [6] turned out to be 1 µM; in [16], 3.4 µM. Besides, the LC50 was 93.7 µM in experiment [8] and 99 µM in experiment [10]. The results for the inhibition in experiment [14] and in experiment [17] were 81% and 39%, respectively.
Regarding `COc1ccc(/C=C\c2cc(OC)c(OC)c(OC)c2)cc1O` [COMBRETASTATIN A4], the inhibition in vivo at 30 mg/kg in experiment [18] is 30.9%; in experiment [19], 16 to 18%. The Activity in experiment [3] was 15%; in experiment [5], 32%; in [11], “Dose-dependent effect”; in experiment [15], 61%. This compound registered an IC50 in experiment [6] of 0.004 µM.
